Experimental data reported in ChEMBL document CHEMBL4229525, “Anti-angiogenic and anticancer effects of baicalein derivatives based on transgenic zebrafish model” (Bioorg Med Chem, 2018).
Calls of active or inactive are those of the source. The calls are words filed in the database; no cut-off is given here.

Experiments:
[1] = species on record: Danio rerio; assay: Toxicity in 24 to 72 hrs post fertilized zebra fish embryo harboring fli1:EGFP; assay type: organism-based; settings: zebrafish, in vivo
In short: (§1)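 Dechorionated Tg(fli1:EGFP) embryos at 24 hpf, 20 per group, were kept in 1 mL embryo water with compound at 28.5 °C for a further 48 h. Compound was tested at 1, 5, 10, 25, 50, 75, 100, 150 and 200 μM. At 72 hpf, embryos anaesthetised with 0.016% tricaine had their ISVs imaged by fluorescence microscopy, with SU5416 as positive control. Definitions used: LOEC is anti-angiogenic effect in most larvae; LOTC is lowest toxic concentration; LC100 is total embryo lethality. TI = LOTC/LOEC; AI = LC100/LOEC.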

[2] = species on record: Danio rerio; assay: Toxicity in 48 hrs post fertilized zebra fish embryo harboring fli1:EGFP assessed as morphological changes at 5 to 50 uM; assay type: organism-based; settings: zebrafish, in vivo
In short: (§2)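 Tg(fli1:EGFP) zebrafish: 20 dechorionated 24 hpf embryos per group in 1 mL embryo water with compound (1, 5, 10, 25, 50, 75, 100, 150, 200 μM), 28.5 °C for 48 h. Embryos anaesthetised in 0.016% tricaine; ISVs imaged by fluorescence microscopy at 72 hpf and scored for vessel defects and overall morphology. SU5416 positive control.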

[3] = tested on: HUVEC; assay: Antimigratory activity in HUVEC at 25 uM after 8 hrs by crystal violet staining based Boyden chamber assay relative to control; assay type: functional, Homo sapiens
In short: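 Boyden chamber with 8 μm pores, 8000 HUVECs/well, compound or vehicle in the top chamber, 8 h migration. Non-migrated cells removed by swab; migrated cells fixed in 100% methanol, stained with 0.05% crystal violet and counted manually in four random fields per well. Three replicate wells; % inhibition relative to control set at 100%; mean ± SEM, n=3.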

[4] = tested on: HUVEC; assay: Antiangiogenic activity in HUVEC assessed as inhibition of capillary-like tube formation after 12 hrs by matrigel-based microscopic analysis; assay type: functional, cell-based; settings: Homo sapiens
In short: (§3)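 Growth-factor-reduced Matrigel solidified 120 min at 37 °C; 2×10⁴ HUVECs/well in EGM-2 with compound or 2 μM SU5416, 12 h. Networks imaged at 100× and tube length quantified in four random fields; mean ± SEM, n=3.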

[5] = tested on: A549; assay: Induction of apoptosis in human A549 cells assessed as necrotic cells at 1 uM after 48 hrs by Annexin-V-FITC/propidium iodide staining based flow cytometry (reference value: 5.45%); assay type: functional
In short: (§4)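 A549 cells, 2×10⁵/well, were cultured for 24 h at 37 °C, 5% CO₂, then treated 48 h with 1, 4 or 8 μM compound. Staining used annexin V-FITC and PI, 30 min at 25 °C, followed by flow cytometry; Q3 was counted as early apoptotic and Q2 as late apoptotic.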

[6] = tested on: A549; assay: Induction of apoptosis in human A549 cells assessed as late apoptotic cells at 4 uM after 48 hrs by Annexin-V-FITC/propidium iodide staining based flow cytometry (reference value: 4.05%); assay type: functional; in short: as §4
[7] = tested on: A549; assay: Induction of apoptosis in human A549 cells assessed as necrotic cells at 4 uM after 48 hrs by Annexin-V-FITC/propidium iodide staining based flow cytometry (reference value: 5.45%); assay type: functional; in short: as §4
[8] = tested on: A549; assay: Antiproliferative activity against human A549 cells after 48 hrs by MTT assay; assay type: functional, cell-based; settings: A549, 48 h
In short: (§5)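 A549 or L929 fibroblasts seeded at 4×10⁴ cells/mL in DMEM with 10% FBS, 5% horse serum and penicillin/streptomycin, 37 °C, 5% CO₂. After 24 h, compound added for 48 h. MTT read at 570 nm; viability = OD treated/OD untreated ×100%; mean ± SD.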

[9] = tested on: A549; assay: Induction of apoptosis in human A549 cells assessed as live cells at 1 uM after 48 hrs by Annexin-V-FITC/propidium iodide staining based flow cytometry (reference value: 75.2%); assay type: functional; in short: as §4
[10] = tested on: HUVEC; assay: Cytotoxicity against HUVEC assessed as inhibition of cell proliferation after 48 hrs by CCK8 assay; assay type: cell-based, Homo sapiens
In short: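 HUVECs were seeded at 3000/well in EGM-2 and allowed 12 h to attach, then exposed 48 h to compound (5–50 μM) or 0.1% DMSO vehicle. Growth was read by CCK-8 absorbance at 450 nm, in triplicate, and IC50 was calculated from the concentration–response data.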

[11] = tested on: A549; assay: Induction of apoptosis in human A549 cells assessed as early apoptotic cells at 4 uM after 48 hrs by Annexin-V-FITC/propidium iodide staining based flow cytometry (reference value: 15.2%); assay type: functional; in short: as §4
[12] = tested on: A549; assay: Induction of apoptosis in human A549 cells assessed as early apoptotic cells at 8 uM after 48 hrs by Annexin-V-FITC/propidium iodide staining based flow cytometry (reference value: 15.2%); assay type: functional; in short: as §4
[13] = species on record: Danio rerio; assay: Antiangiogenic activity in 48 hrs post fertilized zebra fish embryo harboring fli1:EGFP assessed as inhibition of intersegmental vessel formation at 50 uM by fluorescence microscopic analysis; assay type: functional; in short: as §2
[14] = tested on: A549; assay: Induction of apoptosis in human A549 cells assessed as live cells at 8 uM after 48 hrs by Annexin-V-FITC/propidium iodide staining based flow cytometry (reference value: 75.2%); assay type: functional; in short: as §4
[15] = Toxicity index, ratio of MTC for 24 to 72 hrs post fertilized zebra fish embryo harboring fli1:EGFP to MEC for antiangiogenic activity in 24 to 72 hrs post fertilized zebra fish embryo harboring fli1:EGFP; assay type: organism-based, Danio rerio; settings: fli1:EGFP transgenic, zebrafish, in vivo; in short: as §1
[16] = Antiangiogenic index, ratio of LC100 for 24 to 72 hrs post fertilized zebra fish embryo harboring fli1:EGFP to MEC for antiangiogenic activity in 24 to 72 hrs post fertilized zebra fish embryo harboring fli1:EGFP; assay type: toxicity, organism-based, Danio rerio; settings: fli1:EGFP transgenic, zebrafish, in vivo; in short: as §1
[17] = tested on: A549; assay: Induction of apoptosis in human A549 cells assessed as necrotic cells at 8 uM after 48 hrs by Annexin-V-FITC/propidium iodide staining based flow cytometry (reference value: 5.45%); assay type: functional; in short: as §4
[18] = tested on: HUVEC; assay: Antiangiogenic activity in HUVEC assessed as inhibition of capillary-like tube formation at 100 uM after 12 hrs by matrigel-based microscopic analysis; assay type: functional; settings: Homo sapiens; in short: as §3
[19] = species on record: Danio rerio; assay: Antiangiogenic activity in 48 hrs post fertilized zebra fish embryo harboring fli1:EGFP assessed as changes in blood vessel formation at late stage embryos by fluorescence microscopic analysis; assay type: functional, organism-based; in short: as §2
[20] = tested on: A549; assay: Induction of apoptosis in human A549 cells assessed as late apoptotic cells at 8 uM after 48 hrs by Annexin-V-FITC/propidium iodide staining based flow cytometry (reference value: 4.05%); assay type: functional; in short: as §4
[21] = tested on: A549; assay: Induction of apoptosis in human A549 cells assessed as live cells at 4 uM after 48 hrs by Annexin-V-FITC/propidium iodide staining based flow cytometry (reference value: 75.2%); assay type: functional; in short: as §4
[22] = species on record: Danio rerio; assay: Antiangiogenic activity in 48 hrs post fertilized zebra fish embryo harboring fli1:EGFP assessed as inhibition of dorsal long axis blood vessel formation at 50 uM by fluorescence microscopic analysis; assay type: functional; in short: as §2
[23] = tested on: L929; assay: Cytotoxicity against mouse L929 cells after 48 hrs by MTT assay; assay type: functional, cell-based; settings: L929, 48 h; in short: as §5
[24] = tested on: A549; assay: Induction of apoptosis in human A549 cells assessed as early apoptotic cells at 1 uM after 48 hrs by Annexin-V-FITC/propidium iodide staining based flow cytometry (reference value: 15.2%); assay type: functional; in short: as §4
[25] = tested on: HUVEC; assay: Antiangiogenic activity in HUVEC assessed as inhibition of capillary-like tube formation at 50 uM after 12 hrs by matrigel-based microscopic analysis; assay type: functional; settings: Homo sapiens; in short: as §3
[26] = tested on: HUVEC; assay: Antiangiogenic activity in HUVEC assessed as inhibition of capillary-like tube formation at 25 uM after 12 hrs by matrigel-based microscopic analysis; assay type: functional; settings: Homo sapiens; in short: as §3
[27] = tested on: A549; assay: Induction of apoptosis in human A549 cells assessed as late apoptotic cells at 1 uM after 48 hrs by Annexin-V-FITC/propidium iodide staining based flow cytometry (reference value: 4.05%); assay type: functional; in short: as §4
[28] = tested on: A549; assay: Induction of apoptosis in human A549 cells assessed as caspase-3 activation at 1 to 8 uM by Ac-DEVD-pNA substrate based assay; assay type: functional, cell-based
In short: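 A549 lysates were spun at 15,000 rpm for 15 min at 4 °C. Then 110 µg protein was mixed with reaction buffer and Ac-DEVD-pNA substrate (2 mM stock) and incubated 3 h at 37 °C. Caspase-3 activity was measured as released pNA at 405 nm.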

[29] = species on record: Danio rerio; assay: Antiangiogenic activity in 48 hrs post fertilized zebra fish embryo harboring fli1:EGFP assessed as inhibition of intersegmental vessel formation by fluorescence microscopic analysis; assay type: functional, organism-based; in short: as §2
[30] = species on record: Danio rerio; assay: Antiangiogenic activity in 24 to 72 hrs post fertilized zebra fish embryo harboring fli1:EGFP after 48 hrs by fluorescence microscopic analysis; assay type: functional; in short: as §2

With `O=C(COc1c(OCc2ccccc2)cc2oc(-c3ccccc3)cc(=O)c2c1O)N1CCNCC1` the LC100 [1] was 100 µM, the MTC [1] was 25 µM and the Activity [2] was “Non-Toxic”. The Activity [3] was “<=50%”, the inhibition [4] was “Dose-dependent effect” and the Activity [5] was 7.92%. The Activity [6] was 36%, the Activity [7] was 5.4% and the IC50 [8] was 4.73 µM. The Activity [9] was 36.2%, the IC50 ([10]; Homo sapiens, HUVEC) was 57.1 µM and the “inhibition (INH)” value ([10]; human, huvec) was “Dose-dependent effect”. The Activity [11] was 36.3%, the Activity [12] was 22.5% and the “inhibition (INH)” value [13] was 100%. It also gave an Activity [14] of 10.2%, a selectivity ratio [15] of 5 and a selectivity ratio [16] of 20. For the same compound, the Activity [17] was 2.15%, the inhibition at 100 µM [18] was 72.6% and the Activity [19] was “inactive”. For the same compound, the Activity [20] was 62.1%, the Activity [21] was 22.4% and the “inhibition (INH)” value [22] was 100%. The IC50 [23] was 19.1 µM, the Activity [24] was 32.9% and the inhibition at 50 µM [25] was 54.2%. The inhibition at 25 µM [26] was 24.9%, the Activity [27] was 23% and the Activity [28] was “Active”. For the same compound, the inhibition [29] was “Dose-dependent effect” and the MEC [30] was 5 µM.
